Reference: ChEMBL document CHEMBL1147437, “Omega-carboxypyridyl substituted ureas as Raf kinase inhibitors: SAR of the amide substituent” (Bioorg Med Chem Lett, 2004)
In brackets after ≈: the same amount, converted by molar mass.

Columns and labels:
[1] = molecular target: RAF proto-oncogene serine/threonine-protein kinase (Homo sapiens, UniProt P04049); experiment: Inhibitory activity against human Raf-1 kinase
In short: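 EE-tagged c-Raf and Mek made in baculovirus-infected Sf-9 cells, immuno-affinity purified. Raf (4 μg/mL) with Mek substrate (20 μg/mL) in 200 mM Tris pH 8.2, 100 mM NaCl, 20 mM 2-mercaptoethanol; compound added before starting with 10 μM γ-[³³P]ATP stock. 32 °C, 25 min; phosphocellulose filter capture, scintillation count.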

[2] = Solubility at pH 2.7; type: physicochemical; details: buffer
[3] = Solubility at pH 7.2; type: physicochemical; details: buffer
In short: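 Aqueous solubility determined in 0.5× PBS at pH 7.2; reported in µg/mL.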

RAF proto-oncogene serine/threonine-protein kinase, sequence (P04049 whole entry): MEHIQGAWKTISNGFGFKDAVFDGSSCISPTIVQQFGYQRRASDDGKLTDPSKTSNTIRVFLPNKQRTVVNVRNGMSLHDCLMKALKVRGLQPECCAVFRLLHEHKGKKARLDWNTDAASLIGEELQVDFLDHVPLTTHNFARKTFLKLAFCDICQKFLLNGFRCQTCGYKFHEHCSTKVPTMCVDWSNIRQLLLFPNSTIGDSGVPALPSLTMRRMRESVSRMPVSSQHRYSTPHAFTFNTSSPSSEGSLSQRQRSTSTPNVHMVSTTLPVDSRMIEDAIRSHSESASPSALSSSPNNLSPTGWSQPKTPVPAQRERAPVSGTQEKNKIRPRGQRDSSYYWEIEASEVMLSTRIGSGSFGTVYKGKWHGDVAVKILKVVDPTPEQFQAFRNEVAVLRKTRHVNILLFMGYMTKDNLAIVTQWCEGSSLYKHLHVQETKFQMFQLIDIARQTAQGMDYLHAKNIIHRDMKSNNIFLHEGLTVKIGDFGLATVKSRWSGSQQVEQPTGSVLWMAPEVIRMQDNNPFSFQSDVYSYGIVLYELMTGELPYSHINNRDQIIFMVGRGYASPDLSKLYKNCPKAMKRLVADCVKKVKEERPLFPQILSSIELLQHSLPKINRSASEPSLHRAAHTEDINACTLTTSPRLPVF

| SMILES | IC50 [1] [nM] | solubility [2] [µg/mL] | solubility [3] [µg/mL] |
| --- | --- | --- | --- |
| CN(C)c1ccc(NC(=O)c2cccc(Oc3ccc(NC(=O)Nc4ccc(Cl)c(C(F)(F)F)c4)cc3)c2)cc1 | 230 |  |  |
| CC(C)(C)c1cc(NC(=O)Nc2ccc(Oc3ccncc3)cc2)no1 | 230 |  |  |
| CCC1CCCN1CNC(=O)c1cccc(Oc2ccc(NC(=O)Nc3ccc(Cl)c(C(F)(F)F)c3)cc2)c1 (configuration not stated) | 270 |  |  |
| CC(C)(C)c1cc(NC(=O)Nc2ccc(Oc3cccc(C(=O)NCc4ccccc4)c3)cc2)no1 | 460 |  |  |
| O=C(Nc1ccc(Oc2cccc(C(=O)Nc3ccc(N4CCOCC4)cc3)c2)cc1)Nc1ccc(Cl)c(C(F)(F)F)c1 | 160 |  |  |
| O=C(Nc1ccc(Oc2cccc(C(=O)NCCNc3ccccc3)c2)cc1)Nc1ccc(Cl)c(C(F)(F)F)c1 | 160 |  |  |
| CC(C)(C)c1cc(NC(=O)Nc2ccc(Oc3cccc(C(=O)Nc4ccccc4)c3)cc2)no1 | 370 |  |  |
| CN(C)C(=O)c1cc(Oc2ccc(NC(=O)Nc3ccc(Cl)c(C(F)(F)F)c3)cc2)ccn1 | 300 |  |  |
| COc1ccc(C(F)(F)F)cc1NC(=O)Nc1ccc(Oc2cccc(C(=O)Nc3ccc(N(C)C)cc3)c2)cc1 | 410 |  |  |
| CN(C)C(=O)c1cc(Oc2ccc(NC(=O)Nc3ccc(Br)c(C(F)(F)F)c3)cc2)ccn1 | 170 |  |  |
| COc1ccc(C(F)(F)F)cc1NC(=O)Nc1ccc(Oc2ccnc(C(=O)NCC(C)C)c2)cc1 | 500 |  |  |
| CN(C)C(=O)c1cccc(Oc2ccc(NC(=O)Nc3cc(C(C)(C)C)on3)cc2)c1 | 5800 |  |  |
| COc1ccc(C(F)(F)F)cc1NC(=O)Nc1ccc(Oc2ccnc(C(=O)N(C)C)c2)cc1 | 330 |  |  |
| CC(C)(C)c1cc(NC(=O)Nc2ccc(Oc3ccccc3)cc2)no1 | 1100 |  |  |
| CCNC(=O)c1cc(Oc2ccc(NC(=O)Nc3cc(C(F)(F)F)ccc3OC)cc2)ccn1 | 460 |  |  |
| CC(C)NC(=O)c1cc(Oc2ccc(NC(=O)Nc3ccc(Cl)c(C(F)(F)F)c3)cc2)ccn1 | 2300 |  |  |
| COc1ccc(C(F)(F)F)cc1NC(=O)Nc1ccc(Oc2cccc(C(=O)Nc3ccc(N4CCOCC4)cc3)c2)cc1 | 210 |  |  |

Now those with a lower IC50 [1], led by results:

| IC50 [1] [nM] | solubility [2] [µg/mL] | solubility [3] [µg/mL] | SMILES |
| --- | --- | --- | --- |
| 60 | 39 (≈ 64.1 µM) | ≤ 5 | O=C(Nc1ccc(Oc2ccnc(C(=O)NCCN3CCOCC3)c2)cc1)Nc1ccc(Br)c(C(F)(F)F)c1 |
| 70 |  |  | O=C(Nc1ccc(Oc2cccc(C(=O)NCCN3CCOCC3)c2)cc1)Nc1ccc(Cl)c(C(F)(F)F)c1 |
| 100 |  |  | COc1ccc(C(F)(F)F)cc1NC(=O)Nc1ccc(Oc2cccc(C(=O)Nc3cccnc3)c2)cc1 |
| 73 | 141 (≈ 250 µM) | ≤ 5 | O=C(Nc1ccc(Oc2ccnc(C(=O)NCCN3CCOCC3)c2)cc1)Nc1ccc(Cl)c(C(F)(F)F)c1 |
| 61 | ≤ 4 | ≤ 4 | CNC(=O)c1cncc(Oc2ccc(NC(=O)Nc3cc(C(F)(F)F)ccc3OC)cc2)c1 |
| 140 | 36 (≈ 63.8 µM) | ≤ 5 | O=C(Nc1ccc(Oc2cncc(C(=O)NCCN3CCOCC3)c2)cc1)Nc1ccc(Cl)c(C(F)(F)F)c1 |
| 82 |  |  | O=C(Nc1ccc(Oc2cccc(C(=O)NCCN3CCCCC3)c2)cc1)Nc1ccc(Cl)c(C(F)(F)F)c1 |
| 130 |  |  | COc1ccncc1NC(=O)c1cccc(Oc2ccc(NC(=O)Nc3ccc(Cl)c(C(F)(F)F)c3)cc2)c1 |
| 63 |  |  | COc1ccc(C(F)(F)F)cc1NC(=O)Nc1ccc(Oc2cncc(C(=O)NCCN3CCOCC3)c2)cc1 |
| 50 |  |  | CNC(=O)c1cncc(Oc2ccc(NC(=O)Nc3ccc(Cl)c(C(F)(F)F)c3)cc2)c1 |
| 100 | 129 (≈ 249 µM) | 41 (≈ 79.2 µM) | COc1ccc(C(F)(F)F)cc1NC(=O)Nc1ccc(Oc2cncc(C(=O)NCCN(C)C)c2)cc1 |
| 6 |  |  | CNC(=O)c1cc(Oc2ccc(NC(=O)Nc3ccc(Br)c(C(F)(F)F)c3)cc2)ccn1 |
| 53 |  |  | CNC(=O)c1cc(Oc2ccc(NC(=O)Nc3cc(C(F)(F)F)ccc3OC)cc2)ccn1 |
| 68 |  |  | CC(C)(C)c1cc(NC(=O)Nc2ccc(Oc3cccc(C(=O)Nc4cccnc4)c3)cc2)no1 |
| 130 |  |  | CNC(=O)c1cccc(Oc2ccc(NC(=O)Nc3cc(C(F)(F)F)ccc3OC)cc2)c1 |
| 120 |  |  | CNC(=O)c1cccc(Oc2ccc(NC(=O)Nc3cc(C(C)(C)C)on3)cc2)c1 |
| 26 |  |  | CCNC(=O)c1cc(Oc2ccc(NC(=O)Nc3ccc(Cl)c(C(F)(F)F)c3)cc2)ccn1 |
| 27 |  |  | CCNC(=O)c1cc(Oc2ccc(NC(=O)Nc3ccc(Br)c(C(F)(F)F)c3)cc2)ccn1 |
| 44 |  |  | O=C(Nc1ccc(Oc2cccc(C(=O)Nc3cccnc3)c2)cc1)Nc1ccc(Cl)c(C(F)(F)F)c1 |
| 150 |  |  | COc1ccc(NC(=O)c2cccc(Oc3ccc(NC(=O)Nc4cc(C(F)(F)F)ccc4OC)cc3)c2)cn1 |
| 140 |  |  | CCCNC(=O)c1cccc(Oc2ccc(NC(=O)Nc3cc(C(C)(C)C)on3)cc2)c1 |
| 130 |  |  | CNC(=O)c1cccc(Oc2ccc(NC(=O)Nc3ccc(Cl)c(C(F)(F)F)c3)cc2)c1 |
| 110 |  |  | COCCNC(=O)c1cccc(Oc2ccc(NC(=O)Nc3ccc(Cl)c(C(F)(F)F)c3)cc2)c1 |
| 130 |  |  | CCNC(=O)c1cccc(Oc2ccc(NC(=O)Nc3cc(C(C)(C)C)on3)cc2)c1 |
| 38 |  |  | CNC(=O)c1cc(Oc2ccc(NC(=O)Nc3cc(C(C)(C)C)on3)cc2)ccn1 |
